For test [1], the system named is SW480. Briefly: Cytotoxicity against human SW480 cells assessed as inhibition of cell proliferation after 48 hrs by MTT assay. In kind it is functional, cell-based. To be noted: SW480, 48 h. In a few lines:
(§1)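 Cells seeded at 8 × 10³ per well in complete medium, incubated overnight at 37°C, 5% CO2, then exposed to a range of compound concentrations (DMSO solutions; 0.1% DMSO negative control, etoposide positive control) for 48 h at 37°C. Viability by MTT, absorbance 570 nm. IC50 from dose-response curves, mean ± SE of at least three independent experiments.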
(Tetrazolium dyes change colour on reduction, which living cells bring about.)

A short description of test [2]: Antioxidant activity assessed as DPPH radical scavenging activity incubated for 30 mins under dark condition by spectrophotometric method. In kind it is functional. Put shortly:
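Test compounds dissolved in DMSO; 20 µl sample mixed with 250 µl DPPH in methanol (working solution diluted from 0.5 mM methanolic stock to absorbance […] at 517 nm). Kept 30 min at room temperature in dark, absorbance read at 517 nm against compound-free control; ascorbic acid standard. Triplicates; % inhibition from control vs sample absorbance; IC50 reported.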
In general terms: The DPPH test is a chemical assay of radical scavenging.

A short description of test [3]: Antioxidant activity assessed as ferric ion reduction by measuring FeSO4 equivalents reducing Fe3+-TPTZ to Fe2+-TPTZ at 80 ug/ml after 25 mins by FRAP assay. In kind it is functional. Put shortly: (§2)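 FRAP reagent: 10 mM TPTZ in 40 mM HCl, 20 mM FeCl3·6H2O and 300 mM acetate buffer pH 3.6 (1:1:10). 20 µl sample (tested 5 to 100 µg/ml) mixed with 150 µl reagent, incubated 37°C for 25 min, absorbance at 593 nm. Values as µM FeSO4·7H2O equivalents from calibration curve; ascorbic acid as standard.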

The subject of test [4] is HepG2. In words: Cytotoxicity against human HepG2 cells assessed as inhibition of cell proliferation after 48 hrs by MTT assay. To be noted: HepG2, 48 h. In kind it is functional, cell-based. In a few lines:
as §1

Test [5] can be described thus: Antioxidant activity assessed as ferric ion reduction by measuring FeSO4 equivalents reducing Fe3+-TPTZ to Fe2+-TPTZ at 5 ug/ml after 25 mins by FRAP assay. In kind it is functional. In a few lines: as §2
Test [6] is described as follows: Antioxidant activity assessed as ferric ion reduction by measuring FeSO4 equivalents reducing Fe3+-TPTZ to Fe2+-TPTZ at 10 ug/ml after 25 mins by FRAP assay. In kind it is functional. Put shortly:
as §2

Test [7] is described as follows: Antioxidant activity assessed as ferric ion reduction by measuring FeSO4 equivalents reducing Fe3+-TPTZ to Fe2+-TPTZ at 40 ug/ml after 25 mins by FRAP assay. In kind it is functional. Put shortly:
as §2

Test [8] is described as follows: Antioxidant activity assessed as ferric ion reduction by measuring FeSO4 equivalents reducing Fe3+-TPTZ to Fe2+-TPTZ at 100 ug/ml after 25 mins by FRAP assay. In kind it is functional. In a few lines:
as §2

Test [9] deals with MCF7. Briefly: Cytotoxicity against human MCF7 cells assessed as inhibition of cell proliferation after 48 hrs by MTT assay. In kind it is functional, cell-based. To be noted: MCF7, 48 h. Put shortly: as §1
Test [10] in a line: Antioxidant activity assessed as ferric ion reduction by measuring FeSO4 equivalents reducing Fe3+-TPTZ to Fe2+-TPTZ at 20 ug/ml after 25 mins by FRAP assay. In kind it is functional. In a few lines:
as §2

For test [11], the system named is MCF7. In words: Induction of apoptosis in human MCF7 cells assessed as early apoptotic cells at 7.5 ug/ml after 48 hrs by Annexin-V-FITC/propidium iodide staining based flow cytometry (reference value: 8.16%). In kind it is functional. In a few lines: (§3)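 MCF-7 cells seeded in 6-well plates, incubated overnight at 37 °C, 5% CO2, treated 48 h; untreated cells as negative control, etoposide as standard. Cells trypsinized, PBS-washed twice, pelleted at 1200 rpm, resuspended in 500 µl binding buffer with 5 µl each Annexin V-FITC and PI, 5–15 min at room temperature in dark, then flow cytometry.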

The test system of test [12] is MCF7. Briefly: Cell cycle arrest in human MCF7 cells assessed as accumulation at S phase at 7.5 ug/ml after 48 hrs by propidium iodide staining based flow cytometry (reference value: 26.04%). In kind it is functional.
In test [13] the test system is MCF7. In words: Induction of apoptosis in human MCF7 cells assessed as late apoptotic cells at 7.5 ug/ml after 48 hrs by Annexin-V-FITC/propidium iodide staining based flow cytometry (reference value: 15.6%). In kind it is functional. Put shortly:
as §3

Test [14] concerns MCF7. Briefly: Induction of apoptosis in human MCF7 cells assessed as live cells at 7.5 ug/ml after 48 hrs by Annexin-V-FITC/propidium iodide staining based flow cytometry (reference value: 70.5%). In kind it is functional. In a few lines:
as §3

Test [15] has as its system MCF7. In words: Cell cycle arrest in human MCF7 cells assessed as accumulation at G1 phase at 11.2 ug/ml after 48 hrs by propidium iodide staining based flow cytometry (reference value: 68.58%). In kind it is functional. For orientation: Flow cytometry measures light scatter and fluorescence of single cells or particles in a stream.
Test [16] concerns MCF7. Briefly: Induction of apoptosis in human MCF7 cells assessed as early apoptotic cells at IC50 after 48 hrs by Annexin-V-FITC/propidium iodide staining based flow cytometry (reference value: 8.16%). In kind it is functional. In a few lines: as §3
The test system of test [17] is MCF7. Briefly: Induction of apoptosis in human MCF7 cells after 48 hrs by Annexin-V-FITC/propidium iodide staining based flow cytometry. In kind it is functional, cell-based. In a few lines: as §3
Test [18] deals with MCF7. In words: Induction of apoptosis in human MCF7 cells assessed as necrotic cells at IC50 after 48 hrs by Annexin-V-FITC/propidium iodide staining based flow cytometry (reference value: 5.79%). In kind it is functional. Put shortly:
as §3

Test [19] deals with MCF7. In words: Cell cycle arrest in human MCF7 cells assessed as accumulation at G2 phase at 7.5 ug/ml after 48 hrs by propidium iodide staining based flow cytometry (reference value: 13.24%). In kind it is functional.
For test [20], the system named is MCF7. Briefly: Cell cycle arrest in human MCF7 cells assessed as accumulation at G2 phase at 11.2 ug/ml after 48 hrs by propidium iodide staining based flow cytometry (reference value: 13.24%). In kind it is functional.
In test [21] the test system is MCF7. Briefly: Induction of apoptosis in human MCF7 cells assessed as late apoptotic cells at 11.2 ug/ml after 48 hrs by Annexin-V-FITC/propidium iodide staining based flow cytometry (reference value: 15.6%). In kind it is functional. In a few lines:
as §3

In test [22] the test system is MCF7. In words: Cell cycle arrest in human MCF7 cells assessed as accumulation at G1 phase at 7.5 ug/ml after 48 hrs by propidium iodide staining based flow cytometry (reference value: 68.58%). In kind it is functional.
For test [23], the system named is MCF7. Briefly: Induction of apoptosis in human MCF7 cells assessed as necrotic cells at 7.5 ug/ml after 48 hrs by Annexin-V-FITC/propidium iodide staining based flow cytometry (reference value: 5.79%). In kind it is functional. Put shortly: as §3
Test [24] has as its system MCF7. Briefly: Induction of apoptosis in human MCF7 cells assessed as live cells at 11.2 ug/ml after 48 hrs by Annexin-V-FITC/propidium iodide staining based flow cytometry (reference value: 70.5%). In kind it is functional. Put shortly: as §3
The subject of test [25] is MCF7. Briefly: Induction of apoptosis in human MCF7 cells assessed as necrotic cells at 11.2 ug/ml after 48 hrs by Annexin-V-FITC/propidium iodide staining based flow cytometry (reference value: 5.79%). In kind it is functional. In a few lines: as §3
The subject of test [26] is MCF7. Briefly: Induction of apoptosis in human MCF7 cells assessed as late apoptotic cells at IC50 after 48 hrs by Annexin-V-FITC/propidium iodide staining based flow cytometry (reference value: 15.6%). In kind it is functional. Put shortly:
as §3

Test [27] concerns MCF7. In words: Induction of apoptosis in human MCF7 cells assessed as live cells at IC50 after 48 hrs by Annexin-V-FITC/propidium iodide staining based flow cytometry (reference value: 70.5%). In kind it is functional. Put shortly:
as §3

Test [28] has as its system MCF7. Briefly: Cell cycle arrest in human MCF7 cells assessed as accumulation at S phase at 11.2 ug/ml after 48 hrs by propidium iodide staining based flow cytometry (reference value: 26.04%). In kind it is functional.
The subject of test [29] is MCF7. In words: Induction of apoptosis in human MCF7 cells assessed as early apoptotic cells at 11.2 ug/ml after 48 hrs by Annexin-V-FITC/propidium iodide staining based flow cytometry (reference value: 8.16%). In kind it is functional. In a few lines:
as §3

Values after ≈ are worked out from the molar mass of the structure shown.

As usually defined, the IC50 is the midpoint of a concentration-inhibition curve. Regarding `Nc1nc(N2CCN(Cc3ccccc3)CC2)sc1C(=O)c1cc2ccccc2oc1=O`, the IC50 was 23.4 µg/mL (≈ 52.4 µM) in [1], 31.7 µg/mL (≈ 71 µM) in test [2], 32 µg/mL (≈ 71.7 µM) in [4] and 11.6 µg/mL (≈ 26 µM) in [9]. In addition, the Activity in test [3] is 229 µMequiv; in test [5], 88.5 µMequiv; in test [6], 134 µMequiv; in test [7], 226 µMequiv; in [8], 444 µMequiv; in test [10], 198 µMequiv.
`Nc1nc(N2CCSCC2)sc1C(=O)c1cc2ccccc2oc1=O`: the IC50 in test [1] amounted to 13 µg/mL (≈ 34.8 µM); in test [2], 23.9 µg/mL (≈ 64 µM); in test [4] it was 16.9 µg/mL (≈ 45.3 µM); in test [9], 7.5 µg/mL (≈ 20.1 µM). The Activity in test [11] is 5.15%; in test [12], 16.79%; in test [13], 19.2%; in test [3] it was 455 µMequiv; in test [5], 76.3 µMequiv; in test [14] it was 51.5%. The Activity in test [15] is 89.83%; in test [16], 4.65%; in [17] it was “Dose-dependent effect”; in test [6], 86.3 µMequiv; in [7] it was 266 µMequiv; in test [8], 564 µMequiv. Besides, the Activity in test [18] is reported as 18.3%; in test [19] it was 8.28%; in test [20] it was 6.44%; in [21] it was 41.7%; in test [22], 83.98%; in test [23] it was 24.2%. In addition, the Activity was 39.2% in test [24]; 13.2% in test [25]; 148 µMequiv in test [10]; 19.2% in test [26]; 54.1% in test [27]; 9.08% in test [28]. Moreover, the Activity in test [29] stood at 5.9%.
As for `Nc1nc(N2CCOCC2)sc1C(=O)c1cc2cc(Br)ccc2oc1=O`, the IC50 in test [1] was 48.7 µg/mL (≈ 112 µM); in test [2] it was 34.6 µg/mL (≈ 79.3 µM); in test [4] it was 19.3 µg/mL (≈ 44.2 µM); in [9], 14.6 µg/mL (≈ 33.5 µM). Also, the Activity in test [3] came to 212 µMequiv; in test [5], 76.5 µMequiv; in test [6], 84.3 µMequiv; in test [7], 162 µMequiv; in test [8] it was 248 µMequiv; in [10], 110 µMequiv.
As for `Nc1nc(N2CCOCC2)sc1C(=O)c1cc2ccccc2oc1=O`, the IC50 in test [1] stood at 20.5 µg/mL (≈ 57.4 µM); in [2], 25.8 µg/mL (≈ 72.2 µM); in test [4], 34.8 µg/mL (≈ 97.4 µM); in test [9], 9.8 µg/mL (≈ 27.4 µM). Further, the Activity stood at 384 µMequiv in [3]; 111 µMequiv in test [5]; 142 µMequiv in test [6]; 345 µMequiv in test [7]; 605 µMequiv in test [8]; 205 µMequiv in test [10].
On to `COc1cc([C@@H]2c3cc4c(cc3[C@@H](O[C@@H]3O[C@@H]5CO[C@@H](C)O[C@H]5[C@H](O)[C@H]3O)[C@H]3COC(=O)[C@H]23)OCO4)cc(OC)c1O` [ETOPOSIDE], for which the IC50 stood at 7.7 µg/mL (≈ 13.1 µM) in test [1], 6.2 µg/mL (≈ 10.5 µM) in [4] and 3.1 µg/mL (≈ 5.27 µM) in test [9].
Take `O=C1O[C@H]([C@@H](O)CO)C(O)=C1O` [ASCORBIC ACID]: the IC50 in test [2] came out at 9.6 µg/mL (≈ 54.5 µM). Further, the Activity in [3] was 397 µMequiv; in test [5], 74.9 µMequiv; in test [6], 124 µMequiv; in test [7], 310 µMequiv; in test [8] it was 484 µMequiv; in [10], 216 µMequiv.
`Nc1nc(N2CCSCC2)sc1C(=O)c1cc2cc(Br)ccc2oc1=O`: the IC50 in [1] worked out at 44.5 µg/mL (≈ 98.4 µM); in test [2] it was 27.7 µg/mL (≈ 61.2 µM); in [4] it was 29.7 µg/mL (≈ 65.7 µM); in [9], 12.5 µg/mL (≈ 27.6 µM). In addition, the Activity was 164 µMequiv in test [3]; 57 µMequiv in test [5]; 70.5 µMequiv in test [6]; 94.3 µMequiv in [7]; 171 µMequiv in test [8]; 78.5 µMequiv in test [10].

These data come from ChEMBL document CHEMBL4152306, “Synthesis and biological evaluation of new coumarins bearing 2,4-diaminothiazole-5-carbonyl moiety” (Eur J Med Chem, 2018).
